Data taken from ChEMBL document CHEMBL1135419, “Molecular docking and high-throughput screening for novel inhibitors of protein tyrosine phosphatase-1B” (J Med Chem, 2002).

molecular target: T1, Tyrosine-protein phosphatase non-receptor type 1 (Homo sapiens, UniProt P18031); experiment: Inhibition of human Protein-tyrosine phosphatase 1B (PTP1B) dephosphorylation of insulin receptor peptide
T1 sequence (P18031 whole entry): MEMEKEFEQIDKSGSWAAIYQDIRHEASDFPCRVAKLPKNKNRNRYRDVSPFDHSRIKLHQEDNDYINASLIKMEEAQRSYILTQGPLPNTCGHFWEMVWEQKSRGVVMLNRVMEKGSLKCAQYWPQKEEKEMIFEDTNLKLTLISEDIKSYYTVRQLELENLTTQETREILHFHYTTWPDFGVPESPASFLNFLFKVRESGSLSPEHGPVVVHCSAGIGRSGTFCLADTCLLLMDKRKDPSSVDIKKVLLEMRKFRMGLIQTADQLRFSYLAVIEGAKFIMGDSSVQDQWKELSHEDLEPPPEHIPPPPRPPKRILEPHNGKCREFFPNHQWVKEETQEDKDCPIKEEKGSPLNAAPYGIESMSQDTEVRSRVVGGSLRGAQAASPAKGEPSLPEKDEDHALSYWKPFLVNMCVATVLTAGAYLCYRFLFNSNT
Summary of the method: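 Human recombinant PTP1B (residues 1-322) with 50 µM phosphopeptide substrate, room temperature, stopped with malachite green reagent, absorbance read at 620 nm. Docking-set assay: 1 nM enzyme in 25 mM HEPES pH 7.4, 125 mM NaCl, 1 mM EDTA, 10% glycerol, 10 mM DTT, no albumin, 10 min, DMSO below 10%, triplicates. HTS assay: 0.9 nM enzyme, pH 7.0, 0.03% BSA, 60 min.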

| SMILES | IC50 [µM] |
| --- | --- |
| O=C(O)c1ccc(/C=C2/SC(=S)N(Cc3ccccc3)C2=O)cc1 | 21.6 |
| O=C(O)c1ccc(N2C(=O)/C(=C\C=C\c3ccccc3)SC2=S)cc1 | 4.4 |
| CC1=NN(c2cccc(Cl)c2)C(=O)/C1=C\c1ccc(-c2ccc(C(=O)O)c(Cl)c2)o1 | 19.3 |
| O=C(O)c1ccc(-c2ccc(/C=C3/S/C(=N\c4ccccc4)N(c4ccccc4)C3=O)o2)cc1O | 9 |
| O=C1NC(=O)C(=Cc2ccc(Sc3nc4ccc([N+](=O)[O-])cc4s3)c([N+](=O)[O-])c2)C(=O)N1 | 4.1 |
| CSc1[nH]nc(NC(=O)c2ccc(Cl)c(Cl)c2)c1S(=O)(=O)c1ccc(Cl)cc1 | 63.9 |
| CCOc1cc(/C=C2/N=C(c3ccc4c(c3)OCO4)OC2=O)cc(Cl)c1OC(C)=O | 35 |
| O=C(Nc1ccc(O)cc1)/C(=C/c1c[nH]c2ccccc12)NC(=O)c1ccccc1 | 21.5 |
| Oc1cccc(-c2nc(-c3ccc(-c4ccccc4)cc3)c(-c3ccc(-c4ccccc4)cc3)[nH]2)c1 | 8.6 |
| COC(=O)c1ccc2nc(NC(=O)COC(=O)c3ccc(Br)o3)sc2c1 | 34.4 |
| O=C(Nc1ccccc1)Nc1cc(-c2ccc(Cl)cc2)nn1-c1ccccc1 | 12 |
